IC50, Control and T/C data for 17 compounds are collected here from ChEMBL document CHEMBL1130418, “Synthesis and evaluation of 6-(dibromomethyl)-5-nitropyrimidines as potential antitumor agents” (J Med Chem, 1997).

What is called IC50 is the concentration needed to halve the response being measured. Broadly, the T/C is the result in the treated group divided by that in the control group, in per cent.

Assay [1] is filed under the species Mus musculus. In words: The concentration required to decrease the estimate of the minimum fraction of leukemic cells (L1210) of mice that survived treatment to 50%. * indicates cell proliferation was not slowed down at screen concentration 100 mM. Type of assay: functional, organism-based. Put shortly: (§1)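 Surviving-fraction estimate in L1210 suspension cultures (Fischer's medium) counted daily over 3 days across compound concentrations. The exponential part of each growth curve was extrapolated back to zero time, and the intercept was expressed as a percentage of the initial cell number. The value is the concentration that lowers this minimum surviving fraction to 50%.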

The species named for assay [2] is Mus musculus. In words: Concentration required to decrease the growth rate to 50% of control; cell proliferation was not slowed down at screen concentration 100 mM. Type of assay: functional, organism-based. Put shortly: (§2)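 Antiproliferative assay in L1210 murine leukemia or H.Ep.2 human epidermoid carcinoma cells. Cells were counted over time with compound present. Growth rate is the slope of log cell number versus time as a percentage of the control slope. IC50 is the concentration that lowers the growth rate to 50% of control. Values are usually the mean of two concentration–response determinations.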

For assay [3], the species on record is Mus musculus. Put plainly: The initial growth rate of cells in the presence at the screen concentration 100 mM in leukemic cells (L1210) of mice. Type of assay: functional.
For assay [4], the species on record is Mus musculus. Put plainly: The concentration required to decrease the estimate of the minimum fraction of leukemic cells (L1210) of mice that survived treatment to 50%. Type of assay: functional, organism-based. Put shortly: as §1
The species entered for assay [5] is Mus musculus. In words: Concentration required to decrease the growth rate to 50% of control. Type of assay: functional, organism-based. Put shortly:
as §2

Assay [6] deals with HEp-2. Put plainly: The initial growth rate of cells in the presence at the screen concentration 100 mM in human epidermoid carcinoma cells (H.Ep.2). Type of assay: functional. A digest of the protocol: (§3)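 H.Ep.2 monolayers were seeded at 2×10^4 cells per flask and switched after 1 day to medium containing compound at the single screen concentration. Duplicate flasks were counted on days 1, 2 and 4. The initial slope of log cell number versus time is given as a percentage of the untreated control slope.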

Assay [7] has as its system Mus musculus. Put plainly: Percent treated to untreated control was measured on Leukemia-bearing mice at the dose of 50 mg/kg. Type of assay: functional. Put shortly: (§4)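 Mice were inoculated with P388 leukemia cells, and compound was injected once daily on days 1–5 after inoculation at doses of 200 down to 6.25 mg/kg/injection. T/C% is the life span of treated mice divided by that of untreated tumor-bearing control mice, ×100.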

For assay [8], the system named is Mus musculus. In words: Percent treated to untreated control was measured on Leukemia-bearing mice at the dose of 100 mg/kg. Type of assay: functional. Put shortly:
as §4

Assay [9] deals with HEp-2. In words: The concentration required to decrease the estimate of the minimum fraction of human epidermoid carcinoma cells that survived treatment to 50% (H.Ep.2). Type of assay: functional, cell-based. Put shortly: (§5)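 Surviving fraction in H.Ep.2 monolayers exposed to compound from day 1 after seeding, with duplicate flasks counted on days 1, 2 and 4. The exponential growth curve was back-extrapolated to zero time, and the intercept was expressed as a percentage of initial cells. The value is the concentration that lowers this minimum surviving fraction to 50%.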

Assay [10] concerns Mus musculus. In words: Percent treated to untreated control was measured on Leukemia-bearing mice at the dose of 25 mg/kg. Type of assay: functional.
For assay [11], the system named is HEp-2. In words: Concentration required to decrease the growth rate to 50% of control on H.Ep.2 cells. Type of assay: functional, cell-based. Conditions: Homo sapiens; call rule not given here.
For assay [12], the species on record is Mus musculus. In words: The initial growth rate of cells in the presence at the screen concentration 10 mM in leukemic cells (L1210) of mice. Type of assay: functional.
The test system of assay [13] is HEp-2. In words: The concentration required to decrease the estimate of the minimum fraction of human epidermoid carcinoma cells that survived treatment to 50% (H.Ep.2); cell proliferation was not slowed down at screen concentration 100 mM. Type of assay: functional, cell-based. A digest of the protocol: as §5
In assay [14] the test system is HEp-2. Put plainly: Concentration required to decrease the growth rate to 50% of control on H.Ep.2 cells; cell proliferation was not slowed at the screen concentration 100 mM. Type of assay: functional, cell-based, Homo sapiens.
Assay [15] is filed under the species Mus musculus. Put plainly: The concentration required to decrease the estimate of the minimum fraction of leukemic cells (L1210) of mice that survived treatment to 50%; cell proliferation was not slowed down at screen concentration 100 mM. Type of assay: functional. A digest of the protocol:
as §1

The species entered for assay [16] is Mus musculus. In words: The concentration required to decrease the estimate of the minimum fraction of leukemic cells of mice that survived treatment to 50%; no evidence of surviving cell. Type of assay: functional, organism-based. A digest of the protocol:
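Minimum surviving fraction was estimated by back-extrapolating the exponential portion of treated-cell growth curves to zero time, as a percentage of the initial cell number. The value is the concentration that lowers this to 50%.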

The species entered for assay [17] is Mus musculus. In words: The concentration required to decrease the estimate of the minimum fraction of leukemic cells of mice that survived treatment to 50% (L1210); no evidence of survivin cell.
In assay [18] the test system is HEp-2. In words: The initial growth rate of cells in the presence at the screen concentration 10 mM in human epidermoid carcinoma cells (H.Ep.2). Type of assay: functional. Put shortly: as §3
For assay [19], the species on record is Mus musculus. In words: The concentration required to decrease the estimate of the minimum fraction of leukemic cells (L1210) of mice that survived treatment to 50%; no evidence of surviving cell. Type of assay: functional, organism-based. A digest of the protocol: as §1
Assay [20] relates to Mus musculus. Put plainly: Percent treated to untreated control was measured on Leukemia-bearing mice at the dose of 6.25 mg/kg. Type of assay: functional. Put shortly: as §4
Assay [21] relates to Mus musculus. Put plainly: Percent treated to untreated control was measured on Leukemia-bearing mice at the dose of 12.5 mg/kg. Type of assay: functional. Put shortly: as §4
The test system of assay [22] is HEp-2. In words: The concentration required to decrease the estimate of the minimum fraction of human epidermoid carcinoma cells that survived treatment to 50% (H.Ep.2); cell proliferation was not slowed at the screen concentration 100 mM. Type of assay: functional, cell-based. Put shortly: as §5
The species named for assay [23] is Mus musculus. Put plainly: Concentration required to decrease the growth rate to 50% of control; cell proliferation was not slowed at the screen concentration 100 mM. Type of assay: functional, organism-based. A digest of the protocol:
as §2

For assay [24], the species on record is Mus musculus. Put plainly: The concentration required to decrease the estimate of the minimum fraction of leukemic cells (L1210) of mice that survived treatment to 50%; cell proliferation was not slowed at the screen concentration 100 mM. Type of assay: functional. A digest of the protocol: as §1
Assay [25] is filed under the species Mus musculus. Put plainly: The concentration required to decrease the estimate of the minimum fraction of leukemic cells (L1210) of mice that survived treatment to 50%. * indicates cell proliferation was not slowed down at screen concentration 10 mM. Type of assay: functional. Put shortly: as §1
Assay [26] is filed under the species Mus musculus. Put plainly: Concentration required to decrease the growth rate to 50% of control; cell proliferation was not slowed down at screen concentration 10 mM. Type of assay: functional, organism-based. Put shortly: as §2
The species named for assay [27] is Mus musculus. Put plainly: Concentration required to decrease the growth rate to 50% of control.; cell proliferation was not slowed down at screen concentration 10 mM. Type of assay: functional, organism-based. Put shortly:
as §2

In the case of `Cc1nc(Cl)nc(Cl)c1[N+](=O)[O-]`, the concentration for half-maximal inhibition (IC50) result in the assay listed under Mus musculus [1] and in the assay listed under Mus musculus [2] was “Cell proliferation not slowed” throughout. In the assay filed under Mus musculus [3], this compound returned a Control of 104%.

Take `CCN(CC)c1nc(OC)nc(C(Br)Br)c1[N+](=O)[O-]`: the IC50 was 5600 nM in the assay filed under Mus musculus [4] and 5800 nM in the assay listed under Mus musculus [5]. Further, the Control in the assay with HEp-2 [6] and in the assay listed under Mus musculus [3] was 0% in each case.

For the compound `COc1nc(C(Br)Br)c([N+](=O)[O-])c(N2CCOCC2)n1`, the IC50 in the assay filed under Mus musculus [4] was 560 nM; in the assay filed under Mus musculus [5], 320 nM; in the assay with HEp-2 [9], 2800 nM; with HEp-2 [11], 1600 nM. For the same compound, the T/C with Mus musculus [7] is 101%; with Mus musculus [8] it was 87%; in the assay with Mus musculus [10], 109%. The Control in the assay with HEp-2 [6] and in the assay filed under Mus musculus [3] was 0% each time.

`COc1nc(C(Br)Br)c([N+](=O)[O-])c(N2CCCC2)n1`: in the assay filed under Mus musculus [12], the Control amounted to 0%. For the same compound, the IC50 in the assay filed under Mus musculus [4] is 1000 nM; in the assay listed under Mus musculus [5], 900 nM.

On to `COc1nc(CO)c([N+](=O)[O-])c(N2CCOCC2)n1`, for which the IC50 result in the assay on HEp-2 [13], in the assay listed under Mus musculus [2], in the assay on HEp-2 [14] and in the assay filed under Mus musculus [15] was “Cell proliferation not slowed” in each case. In addition, the Control in the assay with HEp-2 [6] and in the assay listed under Mus musculus [3] was 100% throughout.

For `CCOc1nc(OCC)c([N+](=O)[O-])c(C(Br)Br)n1`, the values for the IC50 in the assay listed under Mus musculus [5] and in the assay listed under Mus musculus [16] were 7200 nM and “Not Active”, respectively. This compound also registered a Control in the assay listed under Mus musculus [3] of 0%.

In the case of `CCOc1nc(C(Br)Br)c([N+](=O)[O-])c(N2CCOCC2)n1`, the IC50 in the assay listed under Mus musculus [5] was 3600 nM; in the assay listed under Mus musculus [17], “Not Active”. The Control in the assay listed under Mus musculus [3] came out at 13%.

As for `CNc1nc(OC)nc(C(Br)Br)c1[N+](=O)[O-]`, the IC50 in the assay filed under Mus musculus [4] is 2000 nM; in the assay filed under Mus musculus [5], 2300 nM. Besides, the Control in the assay with HEp-2 [6] and in the assay filed under Mus musculus [3] was 0% each time.

For `COc1nc(C(Br)Br)c([N+](=O)[O-])c(N2CCCCC2)n1`, the Control in the assay filed under Mus musculus [12] turned out to be 0%; in the assay with HEp-2 [18], 36%. For the same compound, the figures for the half-maximal inhibitory concentration (IC50) in the assay filed under Mus musculus [4] and in the assay listed under Mus musculus [5] were 1800 nM and 540 nM, respectively.

As to `COc1nc(N)c([N+](=O)[O-])c(C(Br)Br)n1`, the IC50 result in the assay filed under Mus musculus [19] was “Not Active”; in the assay filed under Mus musculus [5], 2000 nM; with HEp-2 [9], 3300 nM; in the assay on HEp-2 [11], 1600 nM. Moreover, the T/C turned out to be 104% in the assay with Mus musculus [20], 100% with Mus musculus [21] and 91% in the assay on Mus musculus [10]. Further, the Control in the assay with HEp-2 [6] and in the assay filed under Mus musculus [3] was 0% in each case.

Consider `COc1nc(C)c([N+](=O)[O-])c(OC)n1`, for which the IC50 entry in the assay on HEp-2 [22], in the assay listed under Mus musculus [23], in the assay listed under Mus musculus [24] and in the assay with HEp-2 [14] was “Cell proliferation not slowed” throughout. For the same compound, the Control with HEp-2 [6] is 90%; in the assay filed under Mus musculus [3], 104%.

Regarding `COc1nc(OC)c([N+](=O)[O-])c(C(Br)Br)n1`, the IC50 in the assay filed under Mus musculus [5] was 1900 nM; in the assay on HEp-2 [9] it was 2700 nM; in the assay on HEp-2 [11], 2500 nM; in the assay listed under Mus musculus [16], “Not Active”. Besides, the Control in the assay on HEp-2 [6] and in the assay filed under Mus musculus [3] was 0% throughout.

Compound `COc1nc(C=P(c2ccccc2)(c2ccccc2)c2ccccc2)c([N+](=O)[O-])c(OC)n1` came in with a Control in the assay listed under Mus musculus [12] of 93%. The IC50 result in the assay listed under Mus musculus [25] and in the assay listed under Mus musculus [26] was “Cell proliferation not slowed” throughout.

For the compound `COc1nc(/C=C\N(C)C)c([N+](=O)[O-])c(OC)n1`, the Control in the assay listed under Mus musculus [12] was determined as 87%. Also, the IC50 result in the assay listed under Mus musculus [27] and in the assay listed under Mus musculus [25] was “Cell proliferation not slowed” in each case.

Turning to `COc1nc(CBr)c([N+](=O)[O-])c(OC)n1`, the results for the IC50 in the assay filed under Mus musculus [4] and in the assay filed under Mus musculus [5] were 25000 nM and 8000 nM, respectively. Besides, the Control in the assay with HEp-2 [6] and in the assay listed under Mus musculus [3] was 0% in each case.

For `COc1nc(C=O)c([N+](=O)[O-])c(N(C)C)n1`, the values for the IC50 in the assay listed under Mus musculus [4] and in the assay filed under Mus musculus [5] were 12000 nM and 5900 nM, respectively. Besides, the Control in the assay listed under Mus musculus [3] worked out at 0%.

For `CCCOc1nc(C(Br)Br)c([N+](=O)[O-])c(N2CCOCC2)n1`, the Control in the assay filed under Mus musculus [12] was found to be 13%. For the same compound, the IC50 was 6100 nM in the assay listed under Mus musculus [4] and 2300 nM in the assay filed under Mus musculus [5].
